Source: PubChem (several laboratories)
PfM18AAP inh-1: PfM18AAP enzyme inhibition; inhibition, % at 7.35 µM; 1.2% of 290,000 active; AID 1822; recombinant PfM18AAP, H-Glu-NHMec fluorogenic cleavage;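 active = inhibition above the campaign mean inhibition over all tested compounds plus 3 SD, cut at about 28% in these data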;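 also: 0% = plate median of test compound wells and 100% = 2 mM ZnCl2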
ZTA counter: ZTA (EBV) inhibition in EBNA-1 counter-screen; P03206; ZTA-DNA binding, fluorescence polarization; inhibition, % at 11 µM; 0.15% of 320,000 active; in the data active = inhibition above about 33%
Apaf-1 inh: inhibitors of human Apaf-1 apoptosome | O14727 | reconstituted apoptosome caspase-3 activity, DEVD-Rh110 fluorescence | inhibition, % at 20 µM | 0.71% of 330,000 active; active = inhibition of at least 40% at 20 µM;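 also: plate controls were DMSO wells for no effect and DEVD-CHO caspase inhibitor wells for full effect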
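System: reconstituted apoptosome with Apaf-1, cytochrome c, caspase-9, procaspase-3, dATP; Signal: Rh110 fluorescence intensity; Schedule: 30 min compound preincubation, 50 min activation, room temperature; Reagent: cytochrome c trigger plus (Z-DEVD)2-Rh110 caspase-3 substrate.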
PfGluPho inh: PfG6PD (Plasmodium falciparum) enzyme inhibition | PfGluPho enzyme, NADPH resazurin-diaphorase fluorescence | inhibition, % at 20 µM | 0.78% of 350,000 active | AID 504690;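 active = inhibition reaching at least a set limit at 20 µM in the primary screen, cut at about 59% in these data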;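 also: 0% = DMSO wells with substrate and 100% = DMSO wells lacking glucose-6-phosphate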
UBC13 inh: inhibitors of human UBC13 polyubiquitin chain formation; inhibition, % at 20 µM; TR-FRET; 0.47% of 330,000 active; AID 485273; P61088; in the data active = inhibition above about 45%, passing the limit was not always enough
Target sequence (P61088 whole entry, looked up): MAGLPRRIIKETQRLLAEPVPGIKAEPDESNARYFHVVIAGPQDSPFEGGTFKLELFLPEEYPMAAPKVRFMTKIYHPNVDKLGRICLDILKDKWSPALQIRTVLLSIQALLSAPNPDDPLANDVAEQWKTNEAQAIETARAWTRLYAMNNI
EBNA-1 inhibitor: blocks EBNA-1 binding to DNA; EBNA-1 DNA binding, fluorescence polarization; inhibition, % at 14.8 µM; 0.34% of 300,000 active; AID 1950; in the data active = inhibition above about 28%
PfM18AAP inh-2: PfM18AAP inhibition, confirmation | AID 2170 | recombinant PfM18AAP, H-Glu-NHMec fluorogenic cleavage | inhibition, % at 7.35 µM | 28% of 2,400 active | shares compounds with PfM18AAP inh-1;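 active = mean inhibition over replicate wells above the hit cutoff set for the earlier primary screen, cut at about 29% in these data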;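 also: 0% = median of test compound wells and 100% = 2 mM ZnCl2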
CTSL1 counter: counter-screen for PFM18AAP inhibitors: confirmation of human cathepsin L inhibitors; shares compounds with PfM18AAP inh-1; purified cathepsin L1, Z-Leu-Arg-MCA fluorescence; inhibition, % at 5.96 µM; 2,400 tested, under 10 active; AID 2178;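 active = average inhibition across replicates above the hit cutoff set in the earlier primary screen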;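 also: 0% = median of test compound wells and 100% = Z-Phe-Ala-diazomethylketone 1 µM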
Target sequence (P07711 whole entry, looked up): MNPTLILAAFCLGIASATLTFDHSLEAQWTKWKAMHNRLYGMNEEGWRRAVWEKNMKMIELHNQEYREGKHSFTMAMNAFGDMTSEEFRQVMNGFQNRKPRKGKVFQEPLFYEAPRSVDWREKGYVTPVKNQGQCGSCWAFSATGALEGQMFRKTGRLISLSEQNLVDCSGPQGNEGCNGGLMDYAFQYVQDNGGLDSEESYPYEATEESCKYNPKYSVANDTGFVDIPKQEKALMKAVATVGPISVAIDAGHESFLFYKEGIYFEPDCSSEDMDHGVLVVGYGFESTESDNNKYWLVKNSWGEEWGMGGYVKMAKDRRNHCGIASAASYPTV
An asterisk follows results filed as active; nt = no result shown. A selection: hits, their analogues and other compounds. The true share with any hit is near 2.9%.

SMILES	PfM18AAP inh-1	ZTA counter	Apaf-1 inh	PfGluPho inh	UBC13 inh	EBNA-1 inhibitor	PfM18AAP inh-2	CTSL1 counter
O=C(NNC(=O)c1cccs1)Nc1cccc(Cl)c1	60*	-25	8	-2	-5	-12	20	3
Cc1cccc(-n2c(Cc3ccccc3)n[nH]c2=S)c1	34*	6	-1	39	-1	12	-5	-13
c1ccc(C2=Nn3c(Cn4nnc5ccccc54)nnc3SC2)cc1	9	-11	-6	26	-9	-17	nt	nt
COC(=O)CCC(=O)NC(=S)Nc1sc(C)c(C)c1C(N)=O	14	1	1	5	-15	-5	nt	nt
O=C1C2CC=C(Cl)CC2C(=O)N1c1ncn[nH]1 (stereo unspecified)	53*	-1	-10	-5	3	4	8	-6
COc1ccc(Cc2nc3ccc(C(=O)NCCc4ncccc4C)cc3o2)cc1OC	nt	nt	nt	-10	nt	nt	nt	nt
O=C(/C=C(\c1ccc(Cl)cc1)n1cncn1)c1ccc(Cl)cc1	73*	-3	11	3	0	-12	15	5
Cc1ccc2nc(-c3ccc(O)c(O)c3)cn2c1	70*	3	3	25	-8	14	55*	-8
CCC1CCCCN1C(=O)CCc1nnc(C2CCCCC2)o1 (stereo unspecified)	-4	10	-6	-5	10	10	nt	nt
CC1(OC(=O)CCc2ccccc2)C(=O)C=C2C=C(c3ccc(C#N)cc3)N(CCN3CCOCC3)C=C2C1=O (stereo unspecified)	nt	-6	23	35	-46	-10	nt	nt
CNc1nc(SC)n(C)c(=O)c1N=O	8	12	7	nt	-32	-2	nt	nt
Oc1ccc(C(=S)N2CCCCCC2)cc1	-5	-10	9	-21	-11	-2	nt	nt
Cc1c(-c2ccccc2)nc2ccccc2c1C(=O)NCc1cccs1	4	13	-3	2	15	11	nt	nt
CC1(c2ccccc2)NC(=O)N(CC(=O)Nc2nc(-c3ccccn3)cs2)C1=O (stereo unspecified)	nt	9	6	34	-13	-3	nt	nt
Oc1ccc(C[C@@H]2CNCCN2CCc2cccc3ccccc23)cc1	nt	15	8	-5	29	13	nt	nt
Cc1cc(OCC(=O)Nn2cnnc2)ccc1Br	56*	-8	1	-20	-1	-9	59*	-7
Cc1nc(-c2ccc(O)c(O)c2)cs1	94*	-9	3	28	4	6	87*	-12
Cc1cc(NS(=O)(=O)c2ccccc2)cc(Cl)c1O	67*	1	5	24	15	0	-56	-5
CC(=O)c1ccc(N2CCN(C(=O)c3ccccc3SCC(=O)NCc3ccco3)CC2)c(F)c1	nt	nt	nt	7	nt	nt	nt	nt
NC(=O)c1c(NC(=O)C2CC=CCC2C(=O)O)sc2c1CCCCC2 (stereo unspecified)	40*	12	8	42	0	8	-19	-2
COc1cccc(-c2sc3ccc(OC)cc3c2-c2ccc(C(N)=O)cc2)c1	nt	18	18	-1	4	nt	nt	nt
O=S(=O)(NNc1ccc(Cl)nn1)c1ccc(F)cc1	69*	-8	-4	38	5	-6	64*	1
CN1/C(=C\C(=O)CSc2cccc[n+]2[O-])C(C)(C)c2ccccc21	49*	3	-2	10	-13	3	-42	-4
CN(CC(=O)Nc1ccccc1Br)C(=O)CN1CCN(Cc2ccc(Cl)cc2)CC1	nt	19	-6	7	20	nt	nt	nt
O=C(Nn1cnnc1)C(Sc1ccccc1)c1ccccc1 (stereo unspecified)	48*	6	-26	-4	0	6	34*	-2
SMILES	PfM18AAP inh-1	ZTA counter	Apaf-1 inh	PfGluPho inh	UBC13 inh	EBNA-1 inhibitor	PfM18AAP inh-2	CTSL1 counter
CCOC(=O)c1[nH]c2ccc(C)cc2c1NC(=O)CN1CCCCC1	0	25	-14	-1	-3	5	nt	nt
Oc1ccc(/C=N/Nc2nc(N3CCCC3)nc(N3CCCC3)n2)cc1O	54*	12	6	21	5	7	28*	5
O=C(O)c1ccc2nc(-c3ccco3)c(-c3ccco3)nc2c1	35*	nt	62*	51	21	nt	-1	4
S=c1[nH]c(-c2ccccc2)cn1/N=C/c1ccncc1	51*	-10	-11	53	-16	4	43*	-7
O=C(NNc1cccc(Cl)n1)Nc1ccccc1	59*	-11	3	27	1	-12	43*	0
COc1ccc2[nH]c3c(=O)n(CCCC(=O)NC4CCCCC4C)c(=S)[nH]c3c2c1 (stereo unspecified)	5	-6	0	5	-13	-16	nt	nt
Fc1cccc(CCN2CCNC[C@@H]2c2ccccc2)c1	nt	2	14	-17	6	nt	nt	nt
C[n+]1ccc(CC2C(=[N+]([O-])[O-])C=Nc3ncnn32)cc1 (stereo unspecified)	32*	nt	nt	10	nt	nt	-10	6
CCCNC(=O)c1c(N)n(-c2cccc(OC)c2)c2nc3ccccc3nc12	-7	-1	28	15	14	-1	nt	nt
CCO[C@H]1c2c(ccc3ccc(=O)oc23)OC(C)(C)[C@H]1O	nt	nt	-2	12	18	nt	nt	nt
CCN1C(=O)/C(=C2/SC(C)=C(C)N2CC)SC1=S	38*	17	7	8	2	5	-31	0
COC(=O)Cc1cc(C)cc2c(=O)cc(-c3ccoc3)oc12	nt	2	6	4	-2	-1	nt	nt
Oc1ccc(-c2csc(Nc3ncccn3)n2)cc1O	65*	nt	nt	19	nt	nt	53*	0
COc1ccc(NC(=O)COc2ccc(/C=C/c3cc[n+](C)cc3)cc2OC)cc1	0	12	1	13	2	-7	nt	nt
O=C(NCc1ccccc1Cl)c1cccc2c1C(=O)c1ccc(-c3ccc(OC(F)(F)F)cc3)cc1S2(=O)=O	nt	nt	-24	-18	-25	nt	nt	nt
Cc1ccc(NC(=O)NNc2cccc(Cl)n2)cc1	53*	7	nt	23	nt	6	24	-5
COc1ccc(/C=N/NS(=O)(=O)c2ccc(F)cc2)cc1COc1cc(F)ccc1[N+](=O)[O-]	65*	5	24	-18	-14	10	-44	4
CC(=O)c1cccc(Nc2nc(-c3ccccc3)nc3ccccc23)c1	-14	12	-3	-5	9	10	nt	nt
COc1cc(C(=O)NNc2nc3cc4c(cc3s2)OCO4)cc(OC)c1OC	41*	12	18	54	3	-7	16	-6
O=C(O)c1cccc(N2C(=O)C3CC=CCC3C2=O)c1 (stereo unspecified)	3	-5	1	-9	0	3	nt	nt
NC(=O)CSc1nc2cc(S(=O)(=O)N3CCOCC3)ccc2o1	nt	nt	4	55	-7	nt	nt	nt
